# Results published in ChEMBL document CHEMBL5247575 (J Med Chem, 2018).
# Tested on: Klebsiella pneumoniae
# Assay: Synergistic antibacterial activity against Klebsiella pneumoniae 761/1723 producing KPC-3 assessed as meropenem MIC at 4 ug/ml by broth microdilution method
# Assay type: functional
# Conditions: dose 4 µg/ml
row,Compound,MIC [µg/mL]
1,O=C(NNC(=O)[C@@H]1CC[C@@H]2CN1C(=O)N2OS(=O)(=O)O)[C@@H]1CCCNC1 [ZIDEBACTAM],≤ 0.12

# Tested on: Klebsiella pneumoniae
# Assay: Synergistic antibacterial activity against Klebsiella pneumoniae 1354/2241 producing KPC-3 assessed as meropenem MIC at 4 ug/ml by broth microdilution method
# Assay type: functional
# Conditions: dose 4 µg/ml
# Procedure, shortened: (§1)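 Broth microdilution per CLSI guidelines, using custom frozen panels. […] Each partner drug was also tested alone. MICs were run in triplicate and the modal value is reported.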
row,Compound,MIC [µg/mL]
1,O=C(NNC(=O)[C@@H]1CC[C@@H]2CN1C(=O)N2OS(=O)(=O)O)[C@@H]1CCCNC1 [ZIDEBACTAM],≤ 0.12

# Tested on: Klebsiella pneumoniae
# Assay: Synergistic antibacterial activity against Klebsiella pneumoniae NY BS producing OXA-232 assessed as meropenem MIC at 4 ug/ml by broth microdilution method
# Assay type: functional
# Conditions: dose 4 µg/ml
row,Compound,MIC [µg/mL]
1,O=C(NNC(=O)[C@@H]1CC[C@@H]2CN1C(=O)N2OS(=O)(=O)O)[C@@H]1CCCNC1 [ZIDEBACTAM],≤ 0.12

# Tested on: Pseudomonas aeruginosa
# Assay: Synergistic antibacterial activity against Pseudomonas aeruginosa CL232 assessed as meropenem MIC at 4 ug/ml by broth microdilution method
# Assay type: functional
# Conditions: dose 4 µg/ml
row,Compound,MIC [µg/mL]
1,O=C(NNC(=O)[C@@H]1CC[C@@H]2CN1C(=O)N2OS(=O)(=O)O)[C@@H]1CCCNC1 [ZIDEBACTAM],> 16

# Tested on: Pseudomonas aeruginosa
# Assay: Synergistic antibacterial activity against Pseudomonas aeruginosa 776 assessed as meropenem MIC at 4 ug/ml by broth microdilution method
# Assay type: functional
# Conditions: dose 4 µg/ml
row,Compound,MIC [µg/mL]
1,O=C(NNC(=O)[C@@H]1CC[C@@H]2CN1C(=O)N2OS(=O)(=O)O)[C@@H]1CCCNC1 [ZIDEBACTAM],16

# Tested on: Pseudomonas aeruginosa
# Assay: Synergistic antibacterial activity against Pseudomonas aeruginosa 795 assessed as meropenem MIC at 4 ug/ml by broth microdilution method
# Assay type: functional
# Conditions: dose 4 µg/ml
row,Compound,MIC [µg/mL]
1,O=C(NNC(=O)[C@@H]1CC[C@@H]2CN1C(=O)N2OS(=O)(=O)O)[C@@H]1CCCNC1 [ZIDEBACTAM],16

# Tested on: Acinetobacter baumannii
# Assay: Synergistic antibacterial activity against Acinetobacter baumannii PR359 producing OXA-23 assessed as meropenem MIC at 4 ug/ml by broth microdilution method
# Assay type: functional
# Conditions: dose 4 µg/ml
row,Compound,MIC [µg/mL]
1,O=C(NNC(=O)[C@@H]1CC[C@@H]2CN1C(=O)N2OS(=O)(=O)O)[C@@H]1CCCNC1 [ZIDEBACTAM],> 16

# Tested on: Acinetobacter baumannii
# Assay: Synergistic antibacterial activity against Acinetobacter baumannii PR420 producing OXA-23/24/40 assessed as meropenem MIC at 4 ug/ml by broth microdilution method
# Assay type: functional
# Conditions: dose 4 µg/ml
row,Compound,MIC [µg/mL]
1,O=C(NNC(=O)[C@@H]1CC[C@@H]2CN1C(=O)N2OS(=O)(=O)O)[C@@H]1CCCNC1 [ZIDEBACTAM],> 16

# Tested on: Acinetobacter baumannii
# Assay: Synergistic antibacterial activity against Acinetobacter baumannii PR474 producing OXA-23/24/40 assessed as meropenem MIC at 4 ug/ml by broth microdilution method
# Assay type: functional
# Conditions: dose 4 µg/ml
row,Compound,MIC [µg/mL]
1,O=C(NNC(=O)[C@@H]1CC[C@@H]2CN1C(=O)N2OS(=O)(=O)O)[C@@H]1CCCNC1 [ZIDEBACTAM],> 16

# Tested on: Acinetobacter baumannii
# Assay: Synergistic antibacterial activity against ADC deleted Acinetobacter baumannii transfected with pWH1266 producing OXA-24/40 assessed as meropenem MIC at 4 ug/ml by broth microdilution method
# Assay type: functional
# Conditions: dose 4 µg/ml
row,Compound,MIC [µg/mL]
1,O=C(NNC(=O)[C@@H]1CC[C@@H]2CN1C(=O)N2OS(=O)(=O)O)[C@@H]1CCCNC1 [ZIDEBACTAM],> 16

# Tested on: Escherichia coli
# Assay: Synergistic antibacterial activity against Escherichia coli DH10B transfected with pBC SK (-) KPC-3 assessed as meropenem MIC at 8 ug/ml by broth microdilution method
# Assay type: functional
# Conditions: dose 8 µg/ml
row,Compound,MIC [µg/mL]
1,O=C(NNC(=O)[C@@H]1CC[C@@H]2CN1C(=O)N2OS(=O)(=O)O)[C@@H]1CCCNC1 [ZIDEBACTAM],≤ 0.12

# Tested on: Escherichia coli
# Assay: Synergistic antibacterial activity against Escherichia coli DH10B transfected with pBC SK (-) PDC-3 assessed as meropenem MIC at 8 ug/ml by broth microdilution method
# Assay type: functional
# Conditions: dose 8 µg/ml
# Procedure, shortened: as §1
row,Compound,MIC [µg/mL]
1,O=C(NNC(=O)[C@@H]1CC[C@@H]2CN1C(=O)N2OS(=O)(=O)O)[C@@H]1CCCNC1 [ZIDEBACTAM],≤ 0.12

# Tested on: Escherichia coli
# Assay: Synergistic antibacterial activity against Escherichia coli DH10B transfected with pBC SK (-) OXA-48 assessed as meropenem MIC at 8 ug/ml by broth microdilution method
# Assay type: functional
# Conditions: dose 8 µg/ml
# Procedure, shortened: as §1
row,Compound,MIC [µg/mL]
1,O=C(NNC(=O)[C@@H]1CC[C@@H]2CN1C(=O)N2OS(=O)(=O)O)[C@@H]1CCCNC1 [ZIDEBACTAM],≤ 0.12

# Tested on: Klebsiella pneumoniae
# Assay: Synergistic antibacterial activity against Klebsiella pneumoniae 1398/2291 producing KPC-3 assessed as meropenem MIC at 8 ug/ml by broth microdilution method
# Assay type: functional
# Conditions: dose 8 µg/ml
# Procedure, shortened: as §1
row,Compound,MIC [µg/mL]
1,O=C(NNC(=O)[C@@H]1CC[C@@H]2CN1C(=O)N2OS(=O)(=O)O)[C@@H]1CCCNC1 [ZIDEBACTAM],≤ 0.12

# Tested on: Klebsiella pneumoniae
# Assay: Synergistic antibacterial activity against Klebsiella pneumoniae 972/1910 producing KPC-3 assessed as meropenem MIC at 8 ug/ml by broth microdilution method
# Assay type: functional
# Conditions: dose 8 µg/ml
row,Compound,MIC [µg/mL]
1,O=C(NNC(=O)[C@@H]1CC[C@@H]2CN1C(=O)N2OS(=O)(=O)O)[C@@H]1CCCNC1 [ZIDEBACTAM],≤ 0.12

# Tested on: Pseudomonas aeruginosa
# Assay: Synergistic antibacterial activity against Pseudomonas aeruginosa 776 assessed as meropenem MIC at 8 ug/ml by broth microdilution method
# Assay type: functional
# Conditions: dose 8 µg/ml
row,Compound,MIC [µg/mL]
1,O=C(NNC(=O)[C@@H]1CC[C@@H]2CN1C(=O)N2OS(=O)(=O)O)[C@@H]1CCCNC1 [ZIDEBACTAM],16

# Tested on: Acinetobacter baumannii
# Assay: Synergistic antibacterial activity against Acinetobacter baumannii PR319 producing OXA-23/24/40 assessed as meropenem MIC at 8 ug/ml by broth microdilution method
# Assay type: functional
# Conditions: dose 8 µg/ml
row,Compound,MIC [µg/mL]
1,O=C(NNC(=O)[C@@H]1CC[C@@H]2CN1C(=O)N2OS(=O)(=O)O)[C@@H]1CCCNC1 [ZIDEBACTAM],> 16

# Tested on: Acinetobacter baumannii
# Assay: Synergistic antibacterial activity against Acinetobacter baumannii PR420 producing OXA-23/24/40 assessed as meropenem MIC at 8 ug/ml by broth microdilution method
# Assay type: functional
# Conditions: dose 8 µg/ml
row,Compound,MIC [µg/mL]
1,O=C(NNC(=O)[C@@H]1CC[C@@H]2CN1C(=O)N2OS(=O)(=O)O)[C@@H]1CCCNC1 [ZIDEBACTAM],> 16
